In ChEMBL document CHEMBL1148358, “DNA binding to guide the development of tetrahydroindeno[1,2-b]pyrido[4,3,2-de]quinoline derivatives as cytotoxic agents” (J Med Chem, 2004) one finds ΔTm, IC50 and K app data, which are given here for 16 compounds.

As usually defined, the ΔTm is the shift of the melting midpoint relative to a reference. Usually IC50 stands for the concentration that gives 50% inhibition. Low values mean greater potency in that assay, high ones weaker potency in that assay.

Bounds are passed on as bounds.

In assay [1] the test system is Nucleic Acid. The assay is described as follows: Relative DNA binding affinity was determined as difference in melting temperature (delta Tm) with the polynucleotide Poly (dAT)2 complex and alone Poly (dAT)2. In kind it is nucleic-acid assay.
A further assay deals with PC-3. The assay is described as follows: Cytotoxicity towards human prostate cancer PC 3 cell line was determined. In kind it is functional, cell-based. The gist of the method: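 PC 3 cells kept in RPMI 1640 with 10% FCS were seeded at 3 × 10⁴ cells/well. After 3 days they were serum-starved for 24 h, then stimulated with 10 ng/mL EGF plus transferrin 50 ng/mL and selenium 50 pg/mL, with compounds added. Growth was read by MTT colorimetry after a further 72 h.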

Assay [2] relates to Nucleic Acid. The assay is described as follows: Apparent binding constant with polynucleotide Poly (dAT)2 complex measured by fluorescence assay. In kind it is nucleic-acid assay. The following applies: in the assay text read “calf thymus DNA” for “polynucleotide Poly (dAT)2 complex”. The gist of the method: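 Ethidium displacement by fluorescence: excitation 515 nm, emission read over 550-700 nm, [ethidium]/[DNA] molar ratio 12.6:10, drug 0.01-100 µM in BPE buffer pH 7.1. C50 for ethidium displacement taken from a fitted curve; Kapp = (1.26 µM/C50) × K_ethidium, with K_ethidium = 10⁷ M^-1.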

For assay [3], the system named is Nucleic Acid. The assay is described as follows: Apparent binding constant with calf thymus DNA measured by fluorescence assay.

`COc1cc2nc3c(c4c2c(c1OC)N(C(C)=O)CC4)Cc1cc(OCCCN2CCN(C)CC2)ccc1-3`: the thermal shift (ΔTm) in the assay with Nucleic Acid [1] was 3.8 °C. In addition, in the assay on PC-3, the IC50 is > 1000 nM. In addition, in the assay on Nucleic Acid [2], the K app was found to be 3.58e+06 M⁻¹.

For the compound `COc1cc2nc3c(c4c2c(c1OC)N(C(C)=O)CC4)Cc1cc(OCCN)ccc1-3`, the ΔTm with Nucleic Acid [1] came to 7 °C. For the same compound, in the assay on PC-3, the IC50 was > 1000 nM. The K app in the assay on Nucleic Acid [2] was 990000 M⁻¹.

In the case of `COc1cc2nc3c(c4c2c(c1OC)N(C(C)=O)CC4)Cc1cc(O)ccc1-3`, the ΔTm with Nucleic Acid [1] came out at 3.1 °C. In the assay with PC-3, the half-maximal inhibitory concentration (IC50) was > 1000 nM. Also, the K app with Nucleic Acid [2] amounted to 677000 M⁻¹.

In the case of `COc1cc2nc3c(c4c2c(c1OC)N(C(=O)CN1CCN(C)CC1)CC4)Cc1cc(OCCCN)ccc1-3`, in the assay on Nucleic Acid [1], the ΔTm was found to be 22.5 °C. In the assay with PC-3, the IC50 is > 1000 nM. Besides, the K app in the assay with Nucleic Acid [3] came out at 2.78e+06 M⁻¹.

As to `COc1cc2nc3c(c4c2c(c1OC)NCC4)Cc1cc(OCCN)ccc1-3`, the ΔTm with Nucleic Acid [1] stood at 14.8 °C. Moreover, the IC50 in the assay with PC-3 was > 1000 nM. Moreover, in the assay with Nucleic Acid [2], the K app came to 5.14e+06 M⁻¹.

Consider `COc1cc2nc3c(c4c2c(c1OC)NCC4)Cc1cc(O)ccc1-3`, for which the ΔTm in the assay on Nucleic Acid [1] worked out at 4 °C. Moreover, the IC50 in the assay on PC-3 is > 1000 nM. Moreover, in the assay on Nucleic Acid [3], the K app came to 672000 M⁻¹.

Take `COc1cc2nc3c(c4c2c(c1OC)N(C(C)=O)CC4)Cc1cc(OCCCN)ccc1-3`: the ΔTm in the assay on Nucleic Acid [1] is 6 °C. Moreover, the IC50 with PC-3 was > 1000 nM. In addition, in the assay with Nucleic Acid [3], the K app worked out at 293000 M⁻¹.

As to `COc1cc2nc3c(c4c2c(c1OC)NCC4)Cc1cc(OCCCN2CCN(C)CC2)ccc1-3`, in the assay on Nucleic Acid [1], the shift in melting temperature (ΔTm) came out at 10 °C. This compound showed an IC50 in the assay with PC-3 of 6.5 nM. Also, the K app with Nucleic Acid [2] was found to be 301000 M⁻¹.

With `COc1cc2nc3c(c4c2c(c1OC)N(C(=O)CN1CCN(C)CC1)CC4)Cc1cc(OCCN)ccc1-3`, the ΔTm with Nucleic Acid [1] stood at 19.6 °C. The IC50 with PC-3 is > 1000 nM. Also, the K app with Nucleic Acid [2] was 503000 M⁻¹.

In the case of `COc1cc2nc3c(c4c2c(c1OC)NCC4)Cc1ccccc1-3`, the ΔTm in the assay with Nucleic Acid [1] was found to be 0 °C. For the same compound, the IC50 with PC-3 was > 1000 nM. Moreover, the K app in the assay on Nucleic Acid [2] is 3100 M⁻¹.

As to `COc1cc2nc3c(c4c2c(c1OC)N(C(C)=O)CC4)Cc1ccccc1-3`, in the assay with PC-3, the IC50 was > 1000 nM.

In the case of `COc1ccc2c(c1)Cc1c-2nc2cc(OC)c(OC)c3c2c1CCN3`, the ΔTm with Nucleic Acid [1] is 0 °C. In addition, in the assay with PC-3, the IC50 is > 1000 nM. Also, in the assay on Nucleic Acid [2], the K app is 1700 M⁻¹.

Take `COc1cc2nc3c(c4c2c(c1OC)NCC4)CCc1cc(O)ccc1-3`: in the assay with Nucleic Acid [1], the ΔTm came to 1.1 °C. In addition, in the assay on PC-3, the IC50 is > 1000 nM. For the same compound, in the assay on Nucleic Acid [2], the K app was 1600 M⁻¹.

As for `COc1cc2nc3c(c4c2c(c1OC)NCC4)Cc1cc(OCCCN)ccc1-3`, the ΔTm in the assay with Nucleic Acid [1] is 15.8 °C. The IC50 in the assay with PC-3 is > 1000 nM. Moreover, the K app in the assay on Nucleic Acid [2] was 6.13e+06 M⁻¹.

Take `COc1ccc2c(c1)Cc1c-2nc2cc(OC)c(OC)c3c2c1CCN3C(C)=O`: the IC50 in the assay on PC-3 is > 1000 nM.

For `COc1cc2nc3c(c4c2c(c1OC)N(C(=O)CN1CCN(C)CC1)CC4)Cc1cc(OCCCN2CCN(C)CC2)ccc1-3`, the ΔTm in the assay on Nucleic Acid [1] was found to be 32.5 °C. The IC50 in the assay with PC-3 was > 1000 nM. The K app in the assay on Nucleic Acid [2] turned out to be 3.04e+06 M⁻¹.
